From PubChem
Rows were chosen to be rich in hits. Some 0.74% of all compounds tested hit in one or more screens of this group.
RGS4-Gao reg: modulators of RGS4 binding to Galphao, primary screen, biochemical, multiplexed bead flow cytometry; 0.33% of 220,000 active; binding response (% of control), % at 10 µM; AID 1415, 2008; actives lie on both sides; in the data active = binding response below about 49% or above about 150%; inactive = in between;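 also: fluorescent Galphao activated with aluminum fluoride binding bead-coupled RGS4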
Target sequence (P09471 whole entry, looked up): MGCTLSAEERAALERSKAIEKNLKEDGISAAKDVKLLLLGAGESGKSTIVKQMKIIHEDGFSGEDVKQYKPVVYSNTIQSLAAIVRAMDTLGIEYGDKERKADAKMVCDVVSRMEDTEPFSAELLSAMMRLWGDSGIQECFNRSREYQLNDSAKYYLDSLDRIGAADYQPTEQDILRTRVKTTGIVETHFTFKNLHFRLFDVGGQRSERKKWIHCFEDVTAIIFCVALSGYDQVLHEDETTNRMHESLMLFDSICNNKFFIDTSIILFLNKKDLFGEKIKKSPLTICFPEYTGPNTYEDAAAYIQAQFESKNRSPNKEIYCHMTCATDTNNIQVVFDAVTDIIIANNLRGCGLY
RGS16-Gao: modulators of RGS16 binding to Galphao, primary screen, biochemical, human proteins, multiplexed bead flow cytometry | bead-based flow cytometry RGS16-Galphao binding, fluorescence; actives lie on both sides | 0.38% of 220,000 active | binding response (% of control), % at 10 µM | Regulator of G-protein signaling 16 (Homo sapiens) + Guanine nucleotide-binding protein … | AID 1441, 2008;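 also: Galphao activated by GDP with aluminum fluoride before binding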
RGS8-Gao: RGS8-Galphao binding modulators, primary screen, biochemical, multiplexed bead flow cytometry; response (percent of control binding), % at 10 µM; 0.34% of 220,000 active; Guanine nucleotide-binding protein G(o) subunit alpha (Homo sapiens), P09471; actives lie on both sides; in the data active = response below about 60% or above about 140%; inactive = in between;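 also: Galphao activated as the GDP aluminium fluoride complex binding bead-coupled RGS8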
RGS7-Gao reg: RGS7-Galphao binding modulators, primary screen, biochemical, multiplexed bead flow cytometry; actives lie on both sides; binding response (% of control), % at 10 µM; Guanine nucleotide-binding protein G(o) subunit alpha (Homo sapiens), P09471; 0.35% of 220,000 active; in the data active = binding response below about 49% or above about 150%; inconclusive = no clear call, values can overlap the other calls; inactive = in between;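 also: fluorescent Galphao held in activated GDP-AlF4 state binding bead-coupled RGS7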
Biofilm kill mix: clotrimazole potentiators killing C. albicans biofilm, primary screen, 4-compound mixtures | C. albicans biofilm persisters + clotrimazole, fluorescence viability; primary screen in compound mixtures of four per well | inhibition, % at 7.6 µM | 0.02% of 120,000 active | AID 1242, 2008;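 active = inhibition above 30.3% in the primary screen of four-compound pools, then above 30% when the compound was retested; inconclusive = passed the primary limit but could not be retested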;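 also: compounds exposed to preformed 24 h biofilms for 48 h; 0% = untreated biofilm control and 100% = clotrimazole plus chlorhexidine kill blank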
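Test system: C. albicans biofilms. Buffer or medium: RPMI/MOPS medium, pH 7.0. Timing: 48 h compound exposure at 37 °C. Technique: Alamar Blue fluorescence. Evaluation: percent inhibition of biofilm viability.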
RGS4-Gao HTS: modulators of RGS–Galpha-o binding, primary screen, biochemical, multiplexed beads, flow cytometry, RGS4/7/8/16/19. 99% of 1,600 active. AID 1504, 2009. shares compounds with RGS16-Gao. multiplexed bead flow cytometry. RGS4–Galpha-o binding response, % at 10 µM;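 also: fluorescently labeled Galpha-o bound to GDP with aluminium fluoride binding biotinylated RGS beads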
Avidin counter: disruption of biotin probe capture by avidin, counter-screen for RGS protein interaction modulators, biochemical, flow cytometry, bead-based | AID 1783, 2009 | inhibition, % at 10 µM | streptavidin beads, fluorescein-biotin binding | 1,700 tested, under 10 active | shares compounds with RGS16-Gao;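 active = inhibition above 50%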;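 also: median green fluorescence of gated singlet beads compared with DMSO control wells; 0% = DMSO wells and 100% = complete loss of bead fluorescence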
RGS8-Gao confirm: RGS8-Galphao binding modulators, confirmation, biochemical, multiplexed bead flow cytometry, single concentration; AID 1836, 2009; bead-based flow cytometry RGS8-Galphao binding, fluorescence; actives lie on both sides; binding response (% of control), % at 10 µM; 3% of 1,700 active; shares compounds with RGS16-Gao; in the data active = binding response below about 72% or above about 130%; inactive = in between;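 also: Galphao activated as GDP AlF4 complex before binding bead RGS8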
RGS7-Gao single: RGS7-Galphao binding modulators, confirmation, biochemical, multiplexed bead flow cytometry, single concentration; response (percent of control binding), % at 10 µM; 7.8% of 1,700 active; shares compounds with RGS16-Gao; bead-based flow cytometry RGS7-Galphao binding; actives lie on both sides; in the data active = response below about 75% or above about 130%; inactive = in between;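 also: fluorescent Galphao activated with GDP and aluminum fluoride binding bead-coupled RGS7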
RGS16-Gao conf: modulators of RGS16-Galphao protein binding, confirmation, biochemical, single concentration, multiplexed bead flow cytometry. response (% of control binding), % at 10 µM. shares compounds with RGS16-Gao. 4% of 1,700 active. bead-based flow cytometry; actives lie on both sides; in the data active = response below about 74% or above about 130%; inactive = in between;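 also: Galphao activated as the GDP aluminium fluoride complex binding bead-coupled RGS16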
RGS4-Gao confirm: modulators of RGS4-Galphao protein binding, confirmation, biochemical, single concentration, multiplexed bead flow cytometry | binding response (% of control), % at 10 µM | actives lie on both sides | 4% of 1,700 active | shares compounds with RGS16-Gao; in the data active = binding response below about 74% or above about 130%; inactive = in between
RGS19-Gao single: regulators of RGS19-Galphao binding, confirmation, biochemical, single point, multiplexed bead flow cytometry. shares compounds with RGS16-Gao. bead-based flow cytometry RGS19-Galphao binding; actives lie on both sides. response (percent of control binding), % at 10 µM. 5% of 1,700 active. AID 1841, 2009; in the data active = response below about 50% or above about 160%; inactive = in between;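 also: 100% = no compound control and 0% = blank background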
Target sequence (P09471 whole entry, looked up): as above
Target sequence (P49795 whole entry, looked up): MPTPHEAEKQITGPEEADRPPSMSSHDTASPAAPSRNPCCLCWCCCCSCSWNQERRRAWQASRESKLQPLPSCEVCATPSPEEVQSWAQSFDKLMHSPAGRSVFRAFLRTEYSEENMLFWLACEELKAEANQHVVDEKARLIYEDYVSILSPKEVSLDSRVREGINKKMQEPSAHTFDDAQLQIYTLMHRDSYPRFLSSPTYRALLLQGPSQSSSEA
* marks the source's active call; other numbers are inactive results; i = inactive; ? = inconclusive; nt = no result shown; [ ] = dose if it differs, or a comment. Unless noted, no rule for the calls is given here.

SMILES	RGS4-Gao reg	RGS16-Gao	RGS8-Gao	RGS7-Gao reg	Biofilm kill mix	RGS4-Gao HTS	Avidin counter	RGS8-Gao confirm	RGS7-Gao single	RGS16-Gao conf	RGS4-Gao confirm	RGS19-Gao single
O=C(Nc1cccc(C(=O)O)c1)/C(=C\c1ccc2c(c1)OCO2)NC(=O)c1ccc(Br)cc1	100	100	102	98	19	nt	nt	nt	nt	nt	nt	nt
CC(C)CNC(=S)N1CCC(C(=O)c2ccc3c(c2)OCCO3)CC1	100	107	101	99	10	nt	nt	nt	nt	nt	nt	nt
C=CCN1C(=O)C2(NC(=O)c3ccccc3N2)c2ccccc21 (stereo unspecified)	123	104	89	270*[activator]	18	123*	0	102	99	98	101	103
Cc1ccc(S(=O)(=O)CC(=O)c2cc(C)c(O)c(C)c2)cc1	100	102	97	?	12	nt	nt	nt	nt	nt	nt	nt
Oc1oc(-c2ccc(Br)cc2)nc1C=Nc1ccc(Br)cn1	134	161	146*[activator]	138	9	134*	0	103	93	100	94	107
Cc1cccc(C(=O)N2CCN(c3ccc(N4CCOCC4)nn3)CC2)c1	29*	22*	37*	?	27	nt	-1	111	118	112	115	107
COc1ccccc1/C=N/NC(=O)c1ccc(-c2ccccc2)cc1	117	191*[activator]	123	114	18	117*	2	95	61*	77	76	61
CC(C(=O)Nc1ccc([N+](=O)[O-])cc1)N1CCN(C/C=C/c2ccccc2)CC1 (stereo unspecified)	101	98	100	99	8	nt	nt	nt	nt	nt	nt	nt
O=S1(=O)[C@H]2CC3O[C@]2(C[C@@H]3c2ccc(F)cc2)CN1Cc1ccc(Cl)cc1	89	92	95	?	15	nt	nt	nt	nt	nt	nt	nt
CN(C)c1ccc(/C=C/c2ccc3c4ccccc4ccc3[n+]2-c2ccccc2)cc1	93	89	91	?	18	nt	nt	nt	nt	nt	nt	nt
Cc1cc(Oc2ccccc2)nc(-c2ccccc2)n1	105	104	104	100	nt	nt	nt	nt	nt	nt	nt	nt
Cn1c(=O)n(C)c2cc(S(=O)(=O)NCc3ccco3)ccc21	117	114	101	204*[activator]	nt	117*	2	104	102	103	102	110
COc1ccccc1N1CCN(C(=O)c2c(-c3ccccc3Cl)noc2C)CC1	64	-11*	77	74	nt	64*	0	100	101	98	98	102
NC(=O)CCC(NS(=O)(=O)c1ccc(Cl)cc1)C(=O)NCc1ccc(Cl)cc1 (stereo unspecified)	90	6.5*	70	85	19	90*	0	111	112	114	109	133
Cc1ccc(OCCN2C(=O)c3ccccc3C2=O)cc1	92	94	91	91	nt	nt	nt	nt	nt	nt	nt	nt
Cc1ccc(N=Cc2nc(-c3ccc(C)cc3)oc2O)cc1	106	103	104	108	10	nt	nt	nt	nt	nt	nt	nt
O=C(CCS(=O)(=O)Cc1ccc(Cl)cc1)NCCc1ccccc1	98	99	102	103	8	nt	nt	nt	nt	nt	nt	nt
CSc1ncccc1C(=O)OCC(=O)NCc1ccc2c(c1)OCO2	95	98	98	102	2	nt	nt	nt	nt	nt	nt	nt
CCCc1nc2oc3c(NCCOCCO)ncnc3c2c2c1COC(C)(C)C2	165*[activator]	162	127	173*[activator]	nt	nt	-2	101	102	96	100	76
Cc1ccccc1-c1nsc(SCC(=O)c2ccc(Cl)cc2)n1	102	100	101	99	19	nt	nt	nt	nt	nt	nt	nt
C=CCn1c(C(CCCC)CC(C)O)n[nH]c1=S (stereo unspecified)	84	-9.0*	67	85	18	84*	0	91	88	87	90	55
Cc1cc(C(=O)NNC(=S)NC(C)c2ccccc2)c2ccccc2n1 (stereo unspecified)	107	131	111	105	nt	nt	nt	nt	nt	nt	nt	nt
COc1ccc(NC(=S)NC2CCCCCC2)c(OC)c1	103	22*	92	106	13	103*	1	101	122	101	107	92
CCn1c(SCC(=O)Nc2cc(C(C)(C)C)nn2-c2ccccc2)nnc1-c1cccs1	110	91	96	185*[activator]	-7	110*	0	94	89	95	93	86
CCC(=O)NC1=C(Cl)C(=O)C(NC(=O)CC)=C(Cl)C1=O	73	8.6*	53*	?	15	73*	-2	35*	54*	-3.1*	77	-6.5*
O=C(c1cc2c(s1)-c1ccccc1S(=O)(=O)C2)N1CCN(Cc2ccccc2)CC1	132	107	93	276*[activator]	nt	132*	0	101	97	103	101	101
Cc1ccc(NS(=O)(=O)c2ccc(C(=O)N3CCCN(C)CC3)cc2)cc1	99	102	97	99	nt	nt	nt	nt	nt	nt	nt	nt
CCN1CCN(Cc2c(O)ccc3c2O/C(=C\C=C\c2ccccc2)C3=O)CC1	106	187*[activator]	117	103	8	106*	-1	100	101	99	101	100
COC(=O)C1=C(N)Oc2cc(C)n(Cc3cccnc3)c(=O)c2C1c1cccc(OC)c1OC (stereo unspecified)	125	118	91	240*[activator]	nt	125*	-1	100	101	102	101	94
